Laboratory results from PubChem BioAssay.
Active and inactive are the calls of the source.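 The calls were made as follows, unless noted: active = viability loss from added drug above about 55%, and viability with drug at most 40%, in both replicates (limit read from the data, passing the limit was not always enough); inconclusive = both conditions met in only one replicate; inactive = neither replicate meets both conditions.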

Tests used:
[1] = Her2 expression decrease, cell viability multiplex – SKBR3 breast tumor cells, AlphaScreen, ATP viability, primary screen (AID 461;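 active = Her2 level under about 52% in both replicate screens, with viability over 70% of control, limit read from the data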;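 as to Her2 level: lower value means less Her2 protein in the cells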;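 as to viability: percent of carrier control wells set as 100% viability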); details: SKBR3 Her2 protein level, 18-24 h, measured here: SKBR3 viability, ATP luminescence, at 10 µM
[2] = molecular target: Receptor tyrosine-protein kinase erbB-2 (Homo sapiens) (UniProt P04626); assay: as above; details: 18-24 h, at 10 µM, stronger effect = lower value
Sequence of Receptor tyrosine-protein kinase erbB-2 (Homo sapiens) (P04626 whole entry, looked up): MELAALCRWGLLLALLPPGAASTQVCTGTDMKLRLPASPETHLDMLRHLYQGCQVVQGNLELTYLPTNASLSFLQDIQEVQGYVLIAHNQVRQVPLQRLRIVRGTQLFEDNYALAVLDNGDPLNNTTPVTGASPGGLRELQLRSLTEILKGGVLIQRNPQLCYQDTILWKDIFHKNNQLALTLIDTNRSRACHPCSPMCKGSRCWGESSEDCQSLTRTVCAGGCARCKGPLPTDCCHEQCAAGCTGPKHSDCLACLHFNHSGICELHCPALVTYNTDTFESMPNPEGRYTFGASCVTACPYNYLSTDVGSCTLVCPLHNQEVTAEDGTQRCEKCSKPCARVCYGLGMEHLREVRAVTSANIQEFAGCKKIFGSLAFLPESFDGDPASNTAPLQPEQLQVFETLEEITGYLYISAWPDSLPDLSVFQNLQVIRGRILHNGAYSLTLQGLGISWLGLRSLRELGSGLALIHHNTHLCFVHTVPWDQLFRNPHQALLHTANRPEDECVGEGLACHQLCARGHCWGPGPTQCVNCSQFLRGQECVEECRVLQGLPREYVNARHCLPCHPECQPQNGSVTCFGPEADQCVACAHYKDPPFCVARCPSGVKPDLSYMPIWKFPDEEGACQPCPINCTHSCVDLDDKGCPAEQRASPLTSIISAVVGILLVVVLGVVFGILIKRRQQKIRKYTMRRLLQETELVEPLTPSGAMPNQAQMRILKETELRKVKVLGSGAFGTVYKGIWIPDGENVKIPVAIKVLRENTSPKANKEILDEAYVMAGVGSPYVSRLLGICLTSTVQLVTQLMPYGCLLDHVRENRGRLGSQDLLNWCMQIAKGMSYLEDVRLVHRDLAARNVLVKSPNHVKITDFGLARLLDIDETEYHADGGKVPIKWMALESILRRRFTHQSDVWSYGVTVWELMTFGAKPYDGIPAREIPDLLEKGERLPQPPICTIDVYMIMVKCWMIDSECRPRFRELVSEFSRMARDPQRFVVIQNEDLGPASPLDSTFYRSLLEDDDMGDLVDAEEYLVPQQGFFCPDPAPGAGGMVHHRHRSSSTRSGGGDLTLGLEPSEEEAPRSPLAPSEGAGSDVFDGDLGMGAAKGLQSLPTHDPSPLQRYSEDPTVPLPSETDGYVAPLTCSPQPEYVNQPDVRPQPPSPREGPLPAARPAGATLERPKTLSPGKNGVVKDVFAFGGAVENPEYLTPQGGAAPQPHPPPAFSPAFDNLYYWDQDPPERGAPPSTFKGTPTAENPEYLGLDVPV

[3] = reduced viability of SK-BR-3 breast cancer cells – cell-based, 24 h, human, pilot screen (AID 572;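 active = viability at or below 10% of carrier control in both of two separate runs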;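 also: compound exposure lasted between 18 and 24 h rather than exactly 24 h; 100% = carrier-treated control wells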); details: SK-BR-3 viability, CellTiter-Glo luminescence, at 10 µM, stronger effect = lower value
[4] = HUVEC growth inhibition – cell-based, human, primary screen (AID 575;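 active = viability at or below 30% in both replicate assays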;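 also: 100% = median of untreated cell wells with 0.1% DMSO on each plate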); details: HUVEC proliferation, CellTiter-Glo luminescence, 72 h; at 10 µM; stronger effect = lower value
Outline: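 Test system – primary HUVEC, no more than 12 passages · Dosing – one dose, 10 µM final, 0.1% DMSO · Times – 72 h treatment at 37 °C · Measured by – ATP-based CellTiter-Glo luminescent read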

[5] = H69AR cell proliferation blockers – human, duplicate replicates, primary screen (AID 580;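 active = viability at or under a set limit in both replicates, limit being median viability minus 3 SD, cut at about 48% in these data, passing the limit was not always enough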;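 also: 100% = mean luminescence of untreated wells and 0% = no signal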); details: H69AR lung tumor cells viability, ATP luminescence, 72 h; at 10 µM; stronger effect = lower value
[6] = MRP1 drug-resistance reversers in H69AR cells – cell-based, doxorubicin co-treatment, pilot screen (AID 601); details: CellTiter-Glo, 72 h, at 10 µM; for differential viability (reversal): stronger effect = higher value
[7] = yeast transport mutant growth inhibition pilot in 384-well plates, post-Golgi transport modulator project (AID 636; in the data active = inhibition above about 31%); details: absorbance 615 nm, about 18 h, stronger effect = higher value
[8] = growth suppression of yeast trafficking mutant, preliminary HTS, modulators of trafficking downstream of Golgi apparatus project, 1536-format plate, OD 615 nm (AID 637; in the data active = inhibition above about 30%); details: yeast transport mutant growth, absorbance 615 nm, 18 h; stronger effect = higher value
[9] = H69AR cells + 2 uM doxorubicin, measured here: viability with 2 uM doxorubicin, stronger effect = lower value
[10] = H69AR cells, compound alone cytotoxicity

| SMILES | viability [1] | Her2 level [2] | viability [3] | viability [4] | viability [5] | differential viability (reversal) ([6]; H69AR cells + 2 uM doxorubicin) | viability [6, 9] | viability [6, 10] | inhibition [7] | inhibition [8] |
| --- | --- | --- | --- | --- | --- | --- | --- | --- | --- | --- |
| Cc1cc(-c2ccccc2)c2c3c(cn2n1)c(=O)n(C)c(=O)n3C | 108% | 83% (inactive) | 108% (inactive) | 84.3% (inactive) | 75.6% (inactive) | -0.565% (inactive) | 76.1% | 75.6% | -2.37% (inactive) | 0.33% (inactive) |
| CC1=C(C(=O)OC2CCCCC2)C(c2cccnc2)n2ncnc2N1 (stereo not given) | 104% | 66.5% (inactive) | 104% (inactive) | 105% (inactive) | 81.8% (inactive) | -8.64% (inactive) | 90.4% | 81.8% | -6.58% (inactive) | -5.83% (inactive) |
| CC(C)Cc1nc(S(=O)(=O)c2ccc(Cl)cc2)c(N2CCOCC2)o1 | 128% | 94.5% (inactive) | 128% (inactive) | 87.8% (inactive) | 90.7% (inactive) | 0.63% (inactive) | 90.1% | 90.7% | -5.06% (inactive) | 1.75% (inactive) |
| CN1C(=O)CCC1(O)c1ccccc1 (stereo not given) | 89% | 98% (inactive) | 89% (inactive) | 116% (inactive) | 92.3% (inactive) | 0.975% (inactive) | 91.3% | 92.3% | 0.91% (inactive) | -8.17% (inactive) |
| Cc1c(C(=O)NCc2ccccc2)oc2c1C(=O)CCC2 | 72% | 93.5% (inactive) | 72% (inactive) | 75.2% (inactive) | 99.2% (inactive) | 15.6% (inactive) | 83.6% | 99.2% | -4.87% (inactive) | 5.67% (inactive) |
| C/C(N)=C(/C#N)C(=O)COC(=O)c1cc(C)n(-c2ccc(F)cc2)c1C | 91% | 97.5% (inactive) | 91% (inactive) | 49.4% (inactive) | 98.1% (inactive) | -0.13% (inactive) | 98.2% | 98.1% | -4.53% (inactive) | -1.45% (inactive) |
| CN1CC(=O)N(CC(=O)NCCc2ccc(F)cc2)c2ccccc2C1=O | 95% | 90.5% (inactive) | 95% (inactive) | 105% (inactive) | 90% (inactive) | -3.62% (inactive) | 93.6% | 90% | -6.36% (inactive) | 1.75% (inactive) |
| Clc1ccc(CSc2nnc(Cn3cnc4ccccc43)o2)cc1 | 74.5% | 72% (inactive) | 74.5% (inactive) | 48.2% (inactive) | 99.2% (inactive) | 2.03% (inactive) | 97.2% | 99.2% | -4.32% (inactive) | -1.8% (inactive) |
| CC(C)C(OC(=O)c1ccco1)C(=O)NCc1ccccc1 (stereo not given) | 91.5% | 97% (inactive) | 91.5% (inactive) | 92.5% (inactive) | 99.1% (inactive) | 8.63% (inactive) | 90.4% | 99.1% | 0% (inactive) | -4.6% (inactive) |
| O=C(Nc1ccncc1)c1cncc(Br)c1 | 78% | 95.5% (inactive) | 78% (inactive) | 114% (inactive) | 100% (inactive) | 4.04% (inactive) | 96.4% | 100% | -2.57% (inactive) | 1.5% (inactive) |
| Cc1nc(C)c(C(=O)C2=C(O)C(=O)N(CCN3CCOCC3)C2c2cccnc2)s1 (stereo not given) | 104% | 93% (inactive) | 104% (inactive) | 99.1% (inactive) | 97.4% (inactive) | 10.4% (inactive) | 87% | 97.4% | -3.95% (inactive) | 12.9% (inactive) |
| Cc1cc(C(=O)NCCN2CCCCC2C)n(-c2ccccc2)n1 (stereo not given) | 87.5% | 116% (inactive) | 87.5% (inactive) | 92.3% (inactive) | 92.6% (inactive) | 3.49% (inactive) | 89.1% | 92.6% | -2.8% (inactive) | -3.77% (inactive) |
| CC(=O)Nc1c2c(nn1-c1ccc(C)cc1C)CSC2 | 109% | 113% (inactive) | 109% (inactive) | 101% (inactive) | 90.7% (inactive) | -2.51% (inactive) | 93.2% | 90.7% | -1.17% (inactive) | -2.54% (inactive) |
| COc1cccc(-n2nc(C(=O)Nc3ccc4c(c3)OCO4)c3ccccc3c2=O)c1 | 109% | 80.5% (inactive) | 109% (inactive) | 85.1% (inactive) | 92.2% (inactive) | 5.91% (inactive) | 86.3% | 92.2% | -2.16% (inactive) | -1.27% (inactive) |
| CCOC(=O)CSc1nnc(-c2ccccc2OC)o1 | 116% | 96% (inactive) | 116% (inactive) | 80.2% (inactive) | 94.8% (inactive) | -11% (inactive) | 106% | 94.8% | -6.44% (inactive) | -6.51% (inactive) |
| Cn1c(=N)n(CC(=O)O)c2ccccc21 | 108% | 100% (inactive) | 108% (inactive) | 91.5% (inactive) | 96.2% (inactive) | 6.81% (inactive) | 89.4% | 96.2% | -5.97% (inactive) | -5.4% (inactive) |
| COCCn1c(NCc2ccc(C)cc2)nc2c1c(=O)[nH]c(=O)n2C | 108% | 87.5% (inactive) | 108% (inactive) | 87.2% (inactive) | 107% (inactive) | 7.44% (inactive) | 99.5% | 107% | -2.27% (inactive) | -1.29% (inactive) |
| O=S(=O)(Nc1ncccn1)c1ccc(Nc2ncnc3ccccc23)cc1 | 97.5% | 93% (inactive) | 97.5% (inactive) | 81.2% (inactive) | 95.7% (inactive) | 1.15% (inactive) | 94.5% | 95.7% | -7.57% (inactive) | 3.11% (inactive) |
| COc1ccc(Cl)cc1C(=O)n1nc(C)cc1C | 104% | 112% (inactive) | 104% (inactive) | 93% (inactive) | 94.6% (inactive) | 1.56% (inactive) | 93% | 94.6% | 2.43% (inactive) | 9.17% (inactive) |
| CCOC(=O)c1c(NC(=O)c2nn(CC)cc2Br)c(C#N)cn1-c1ccccc1 | 78% | 90% (inactive) | 78% (inactive) | 62.5% (inactive) | 74.8% (inactive) | 2.55% (inactive) | 72.2% | 74.8% | -4.61% (inactive) | -6.17% (inactive) |
| Cc1ccc(Cn2c(SCC(C)C)nc3c2c(=O)n(C)c(=O)n3C)cc1 | 84.5% | 75.5% (inactive) | 84.5% (inactive) | 62.2% (inactive) | 77.5% (inactive) | -12.6% (inactive) | 90.1% | 77.5% | -1.84% (inactive) | 9.34% (inactive) |
| O=C(NCCCN1CCCC1=O)c1cncc(Br)c1 | 97% | 83.5% (inactive) | 97% (inactive) | 98.5% (inactive) | 103% (inactive) | 10.1% (inactive) | 93% | 103% | -6.67% (inactive) | 6.56% (inactive) |
| CCOc1cccc(OCCOCCN2CCCC2)c1 | 107% | 89% (inactive) | 107% (inactive) | 91.3% (inactive) | 89.4% (inactive) | -1.11% (inactive) | 90.5% | 89.4% | -6.22% (inactive) | -3.17% (inactive) |
| CC(C)CNC(=O)C1C2C=CC(C2)C1C(=O)O (stereo not given) | 96% | 96% (inactive) | 96% (inactive) | 108% (inactive) | 111% (inactive) | 9.12% (inactive) | 102% | 111% | -1.33% (inactive) | -1.77% (inactive) |
| CCOC(=O)N1CCC(NC(=O)CSCc2nc(-c3cccc(OC)c3)oc2C)CC1 | 94.5% | 91% (inactive) | 94.5% (inactive) | 97.7% (inactive) | 106% (inactive) | 2.79% (inactive) | 103% | 106% | -2% (inactive) | 3.06% (inactive) |
| CCC(=O)N1C(=O)CCN(C(C)=O)c2ccccc21 | 86.5% | 106% (inactive) | 86.5% (inactive) | 100% (inactive) | 103% (inactive) | -1.28% (inactive) | 104% | 103% | -4.67% (inactive) | 0.32% (inactive) |
| CC1C(c2ccccc2)N(C)CCC12NC(=O)NC2=O (stereo not given) | 89% | 95.5% (inactive) | 89% (inactive) | 96.9% (inactive) | 98.2% (inactive) | 13% (inactive) | 85.2% | 98.2% | -5.33% (inactive) | -9.02% (inactive) |
| Cc1cc(C(=O)CSCc2nnc3n(CCC(C)C)c(=O)c4ccccc4n23)c(C)n1C | 99.5% | 84% (inactive) | 99.5% (inactive) | 84.2% (inactive) | 67.3% (inactive) | 0.59% (inactive) | 66.8% | 67.3% | -1.84% (inactive) | -0.73% (inactive) |
